{"source": "paper PMC7003773", "about": "(Clinical Pharmacology in Drug Development, 2019)", "key": {"S. aureus": {"system": "S. aureus", "details": "neutropenic murine thigh model; cited from earlier work"}, "serum albumin": {"system": "serum albumin", "details": "intravenous dose; unchanged by drug concentration, renal impairment or hepatic function; cited from earlier work"}, "[1]": {"details": "cited from earlier work"}, "[2]": {"system": "Staphylococcus aureus, Streptococcus pyogenes, Streptococcus dysgalactiae, vancomycin-susceptible Enterococcus faecalis", "test": "MIC distributions from 2017 surveillance program", "format": "cell-based", "details": "2017 surveillance data, United States and Europe, 4 most relevant species", "summary_of_the_method": "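Isolates came from the 2017 surveillance program: 70 US medical centers across 9 Census regions and 38 centers in 18 European countries. MICs were determined centrally at one reference laboratory by CLSI M07-A10 (2015) dilution methods. Isolate counts: S. aureus n = 8833, S. pyogenes n = 941, S. dysgalactiae n = 312, vancomycin-susceptible E. faecalis n = 1060. Distributions were plotted as histograms on a log MIC axis.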"}, "[3]": {"test": "Population pharmacokinetic analysis of clinical plasma concentration data", "format": "in vivo, human", "summary_of_the_method": "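Plasma sampled 1, 18, 23 and 36–48 h post-infusion. Assayed by LC-MS/MS (0.5–500 µg/mL), sub-0.5 µg/mL values dropped. Modelled in NONMEM with FOCE, log-normal IIV, stepwise covariates (forward P < .01, backward P < .001) and bootstrap uncertainty. T1/2 taken from 100 000 parameter draws.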"}, "[4]": {"details": "final popPK model, typical value"}}, "note": "Where two headings read alike, the source gives them in different places."}
{"smiles": "CN[C@H]1C(=O)N[C@@H]2Cc3ccc(cc3)Oc3cc4cc(c3O[C@@H]3O[C@H](C(=O)O)[C@@H](O)[C@H](O)[C@H]3NC(=O)CCCCCCCCC(C)C)Oc3ccc(cc3Cl)[C@@H](O)[C@@H]3NC(=O)[C@H](NC(=O)[C@@H]4NC(=O)[C@@H](NC2=O)c2cc(cc(O)c2Cl)Oc2cc1ccc2O)c1ccc(O)c(c1)-c1c(O[C@H]2O[C@H](CO)[C@@H](O)[C@H](O)[C@@H]2O)cc(O)cc1[C@@H](C(=O)NCCCN(C)C)NC3=O", "note": "[dalbavancin]", "values": [{"measurement": "2-log kill target, fAUC/MIC", "setting": "S. aureus", "value": 111.1}, {"measurement": "fraction bound to serum albumin / plasma protein", "setting": "serum albumin", "value": "approximately 93%"}, {"measurement": "total volume of distribution (Vd)", "setting": "[1]", "value": "~16", "unit": "L"}, {"measurement": "total drug clearance", "setting": "[1]; healthy subjects", "value": "approximately 0.04 L/h"}, {"measurement": "fraction of dose excreted as minor metabolite", "setting": "[1]; healthy volunteers, 1000 mg intravenous dose of dalbavancin, by 42 days postdose", "value": 12, "unit": "%"}, {"measurement": "fraction of dose excreted in the feces", "setting": "[1]; healthy volunteers, 1000 mg intravenous dose, by 42 days postdose", "value": "one‐third"}, {"measurement": "fraction of dose excreted in urine unmodified", "setting": "[1]; healthy volunteers, 1000 mg intravenous dose", "value": "one‐third"}, {"measurement": "terminal half-life", "setting": "[1]; intravenous", "value": "> 14", "unit": "days"}, {"measurement": "total drug clearance", "setting": "[1]; patients", "value": "~0.058", "unit": "L/h"}, {"measurement": "rightmost histogram bar of the MIC distributions (highest MIC observed)", "setting": "[2]", "value": 0.25}, {"measurement": "total volume of distribution", "setting": "[3]; 3-compartment popPK model", "value": "~15", "unit": "L"}, {"measurement": "T1/2", "setting": "[3]; calculated from 100 000 random samples drawn from mean and covariance of estimated model parameters", "value": 8.77, "unit": "days"}, {"measurement": "Q2, distributional clearance", "setting": "[3]; final popPK model, no IIV", "value": 0.288, "unit": "L/h"}, {"measurement": "Q3, distributional clearance", "setting": "[3]; final popPK model, no IIV", "value": 2.11, "unit": "L/h"}, {"measurement": "V1, central volume of distribution", "setting": "[3]; [4]", "value": 3.04, "unit": "L"}, {"measurement": "V2", "setting": "[3]; [4]", "value": 8.78, "unit": "L"}, {"measurement": "V3", "setting": "[3]; [4]", "value": 3.28, "unit": "L"}]}
